Measurements taken from ChEMBL document CHEMBL1153798, “Substituted tetrahydroquinolines as potent allosteric inhibitors of reverse transcriptase and its key mutants” (Bioorg Med Chem Lett, 2009).
pIC50: −log10 of the molar value.

Assays:
[1] = test system: Human immunodeficiency virus 1; test: Antiviral activity against HIV1 3B infected human MT4 cells assessed as drug level required for 95% inhibition in the presence of 50% normal human serum; format: functional
Procedure, shortened: (§1)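 Spread assay: MT-4 human T-lymphoid cells in RPMI 1640 with either 10% FBS or 50% NHS; CIC95 taken as the concentration blocking >95% of virus spread. Wild-type virus H9IIIB or R8 as stated per line. Geometric mean of at least two determinations, individual values within 25% of the mean.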

[2] = Inhibition of HIV1 reverse transcriptase K103 mutant
[3] = test system: Human immunodeficiency virus 1; test: Antiviral activity against HIV1 3B infected human MT4 cells assessed as drug level required for 95% inhibition in the presence of 10% fetal bovine serum; format: functional; procedure, shortened: as §1
[4] = Protein binding in human plasma; format: ADME, cell-free; conditions: read-out: PB
Rattus norvegicus = test: Hepatic clearance in rat at 10 mg/kg, po and 2 mg/kg, iv; conditions: in vivo
[5] = Half life in Sprague-Dawley rat at 10 mg/kg, po and 2 mg/kg, iv; format: ADME, organism-based; conditions: in vivo
[6] = Half life in Beagle dog at 1 mg/kg, po and 0.5 mg/kg, iv; format: ADME, organism-based, Canis lupus familiaris; conditions: in vivo
Procedure, shortened: (§2)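 Beagle dogs (n = 2) dosed singly, po 1 mg/kg and iv 0.5 mg/kg; iv cassette co-administered with other analogues at 0.125 mg/kg. Interanimal variability below 20%.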

Canis familiaris = test: Hepatic clearance in Beagle dog at 1 mg/kg, po and 0.5 mg/kg, iv; format: ADME, organism-based, Canis lupus familiaris, Liver; conditions: in vivo; procedure, shortened: as §2
[7] = test system: Human immunodeficiency virus 1; test: Antiviral activity against HIV1 carrying reverse transcriptase […] mutant infected human MT4 cells by phenoscreen assay in the presence of 40 percent normal human serum; format: functional, organism-based; conditions: Human immunodeficiency virus 1, MT4
Procedure, shortened: (§3)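 Phenotypic recombinant-virus assay (Phenoscreen, Monogram Bioscience), run with 40% normal human serum present. IC50 is the compound concentration in cell culture that inhibits viral replication by 50%.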

[8] = test system: Human immunodeficiency virus 1; test: Antiviral activity against HIV1 carrying reverse transcriptase K101E/G190A mutant infected human MT4 cells by phenoscreen assay in the presence of 40 percent normal human serum; conditions: Human immunodeficiency virus 1, MT4
[9] = test system: Human immunodeficiency virus 1; test: Ratio of IC50 for HIV1 carrying reverse transcriptase G190A mutant to IC50 for wild type HIV1 in the presence of 40% normal human serum; format: functional
[10] = test system: Human immunodeficiency virus 1; test: Ratio of IC50 for HIV1 carrying reverse transcriptase […] mutant to IC50 for wild type HIV1 in the presence of 40% normal human serum; format: functional
[11] = test system: Human immunodeficiency virus 1; test: Antiviral activity against HIV1 carrying reverse transcriptase K103N/V179E mutant infected human MT4 cells by phenoscreen assay in the presence of 40 percent normal human serum; format: functional, organism-based; conditions: Human immunodeficiency virus 1, MT4; procedure, shortened: as §3
[12] = test system: Human immunodeficiency virus 1; test: Antiviral activity against HIV1 carrying reverse transcriptase […]/G190A mutant infected human MT4 cells in the presence of 40 percent normal human serum; format: functional; procedure, shortened: as §3
[13] = test system: Human immunodeficiency virus 1; test: Ratio of IC50 for HIV1 carrying reverse transcriptase Y181C/G190A mutant to IC50 for wild type HIV1 in the presence of 40% normal human serum; format: functional
[14] = test system: Human immunodeficiency virus 1; test: Ratio of IC50 for HIV1 carrying reverse transcriptase K103N/Y181C mutant to IC50 for wild type HIV1 in the presence of 40% normal human serum; format: functional
[15] = test system: Human immunodeficiency virus 1; test: Ratio of IC50 for HIV1 carrying reverse transcriptase K103N/P225H mutant to IC50 for wild type HIV1 in the presence of 40% normal human serum; format: functional
[16] = test system: Human immunodeficiency virus 1; test: Ratio of IC50 for HIV1 carrying reverse transcriptase K103N/V179E mutant to IC50 for wild type HIV1 in the presence of 40% normal human serum; format: functional
[17] = test system: Human immunodeficiency virus 1; test: Ratio of IC50 for HIV1 carrying reverse transcriptase K103N mutant to IC50 for wild type HIV1 in the presence of 40% normal human serum; format: functional
[18] = test system: Human immunodeficiency virus 1; test: Antiviral activity against HIV1 carrying reverse transcriptase G190A mutant infected human MT4 cells by phenoscreen assay in the presence of 40 percent normal human serum; conditions: Human immunodeficiency virus 1, MT4
[19] = test system: Human immunodeficiency virus 1; test: Antiviral activity against HIV1 carrying reverse transcriptase K103N/ Y181C/G190A mutant infected human MT4 cells by phenoscreen assay in the presence of 40 percent normal human serum; format: functional, organism-based; conditions: Human immunodeficiency virus 1, MT4; procedure, shortened: as §3
[20] = test system: Human immunodeficiency virus 1; test: Antiviral activity against HIV1 carrying reverse transcriptase K103N/G190A mutant infected human MT4 cells by phenoscreen assay in the presence of 40 percent normal human serum; format: functional, organism-based; conditions: Human immunodeficiency virus 1, MT4; procedure, shortened: as §3
[21] = test system: Human immunodeficiency virus 1; test: Antiviral activity against HIV1 carrying reverse transcriptase Y188L mutant infected human MT4 cells by phenoscreen assay in the presence of 40 percent normal human serum; format: functional, organism-based; conditions: Human immunodeficiency virus 1, MT4; procedure, shortened: as §3
[22] = test system: Human immunodeficiency virus 1; test: Ratio of IC50 for HIV1 carrying reverse transcriptase Y188L mutant to IC50 for wild type HIV1 in the presence of 40% normal human serum; format: functional
[23] = test system: Human immunodeficiency virus 1; test: Ratio of IC50 for HIV1 carrying reverse transcriptase V106A/G190A/F227L mutant to IC50 for wild type HIV1 in the presence of 40% normal human serum; format: functional
[24] = test system: Human immunodeficiency virus 1; test: Antiviral activity against HIV1 carrying reverse transcriptase Y181C mutant infected human MT4 cells by phenoscreen assay in the presence of 40 percent normal human serum; format: functional, organism-based; conditions: Human immunodeficiency virus 1, MT4; procedure, shortened: as §3
[25] = test system: Human immunodeficiency virus 1; test: Antiviral activity against HIV1 infected human MT4 cells by phenoscreen assay in the presence of 40 percent normal human serum; format: functional, organism-based; conditions: Human immunodeficiency virus 1, MT4
[26] = test system: Human immunodeficiency virus 1; test: Antiviral activity against HIV1 carrying reverse transcriptase K103N mutant infected human MT4 cells by phenoscreen assay in the presence of 40 percent normal human serum; format: functional, organism-based; conditions: Human immunodeficiency virus 1, MT4; procedure, shortened: as §3
[27] = test system: Human immunodeficiency virus 1; test: Antiviral activity against HIV1 R8 infected human MT4 cells assessed as drug level required for 95% inhibition in the presence of 10% fetal bovine serum; format: functional; procedure, shortened: as §1
[28] = test system: Human immunodeficiency virus 1; test: Ratio of IC50 for HIV1 carrying reverse transcriptase Y181C mutant to IC50 for wild type HIV1 in the presence of 40% normal human serum; format: functional
[29] = test system: Human immunodeficiency virus 1; test: Antiviral activity against HIV1 carrying reverse transcriptase K101E/ Y181C/G190A mutant infected human MT4 cells by phenoscreen assay in the presence of 40 percent normal human serum; conditions: Human immunodeficiency virus 1, MT4
[30] = test system: Human immunodeficiency virus 1; test: Ratio of IC50 for HIV1 carrying reverse transcriptase K103N/G190A mutant to IC50 for wild type HIV1 in the presence of 40% normal human serum; format: functional
[31] = test system: Human immunodeficiency virus 1; test: Ratio of IC50 for HIV1 carrying reverse transcriptase […]/G190A mutant to IC50 for wild type HIV1 in the presence of 40% normal human serum; format: functional
[32] = test system: Human immunodeficiency virus 1; test: Ratio of IC50 for HIV1 carrying reverse transcriptase G190S mutant to IC50 for wild type HIV1 in the presence of 40% normal human serum; format: functional
[33] = test system: Human immunodeficiency virus 1; test: Antiviral activity against HIV1 carrying reverse transcriptase V106A/G190A/F227L mutant infected human MT4 cells by phenoscreen assay in the presence of 40 percent normal human serum; format: functional, organism-based; conditions: Human immunodeficiency virus 1, MT4; procedure, shortened: as §3
[34] = test system: Human immunodeficiency virus 1; test: Antiviral activity against HIV1 carrying reverse transcriptase G190S mutant infected human MT4 cells by phenoscreen assay in the presence of 40 percent normal human serum; conditions: Human immunodeficiency virus 1, MT4
[35] = test system: Human immunodeficiency virus 1; test: Antiviral activity against HIV1 carrying reverse transcriptase Y181C/G190A mutant infected human MT4 cells by phenoscreen assay in the presence of 40 percent normal human serum; format: functional, organism-based; conditions: Human immunodeficiency virus 1, MT4; procedure, shortened: as §3
[36] = test system: Human immunodeficiency virus 1; test: Ratio of IC50 for HIV1 carrying reverse transcriptase […]/ Y181C/G190A mutant to IC50 for wild type HIV1 in the presence of 40% normal human serum; format: functional
[37] = test system: Human immunodeficiency virus 1; test: Antiviral activity against HIV1 R8 infected human MT4 cells assessed as drug level required for 95% inhibition in the presence of 50% normal human serum; format: functional; procedure, shortened: as §1
[38] = test system: Human immunodeficiency virus 1; test: Antiviral activity against HIV1 carrying reverse transcriptase K103N/P225H mutant infected human MT4 cells by phenoscreen assay in the presence of 40 percent normal human serum; format: functional, organism-based; conditions: Human immunodeficiency virus 1, MT4; procedure, shortened: as §3

Compound: NS(=O)(=O)c1ccc(NC(=O)CSC(=O)N2CCCc3cccc(Cl)c32)c(Cl)c1
- ID95 [1]: 47 nM
- pIC50 [2]: 8.40
- ID95 [3]: 23 nM

Compound: NS(=O)(=O)c1ccc(NC(=O)CNC(=O)N2CCCc3cc(Cl)cc(Cl)c32)c(Cl)c1
- Activity [1]: >10000 nM
- Activity [3]: 562 nM

Compound: Cc1cc(C)c(N(C)C(=O)SCC(=O)Nc2ccc(S(N)(=O)=O)cc2Cl)c(C)c1
- pIC50 [2]: 8.05

Compound: Cc1cccc2c1N(C(=O)SCC(=O)Nc1ccc(S(N)(=O)=O)cc1Cl)CCC2
- ID95 [1]: 219 nM
- pIC50 [2]: 8.40
- ID95 [3]: 47 nM

Compound: Cc1ccc2c(c1)CCCN2C(=O)SCC(=O)Nc1ccc(S(N)(=O)=O)cc1Cl
- ID95 [1]: 396 nM
- ID95 [3]: 78 nM
- fraction unbound [4]: 0.01

Compound: N#Cc1ccc(NC(=O)CSC(=O)N2CCCc3cc(Cl)cc(Cl)c32)c(Cl)c1
- ID95 [1]: 1250 nM
- pIC50 [2]: 7.85

Compound: NS(=O)(=O)c1ccc(NC(=O)CCC(=O)N2CCCc3cc(Cl)cc(Cl)c32)c(Cl)c1
- Activity [1]: 5000 nM
- Activity [3]: 406 nM

Compound: O=C(CSC(=O)N1CCCc2cc(Cl)cc(Cl)c21)Nc1ccccc1Cl
- ID95 [1]: 406 nM
- ID95 [3]: 125 nM

Compound: NS(=O)(=O)c1ccc(NC(=O)C2CC2C(=O)N2CCCc3cc(Cl)cc(Cl)c32)c(Cl)c1 (single isomer, unassigned; 16)
- Activity [1]: 304 nM
- CL (Rattus norvegicus): 22 mL/min/kg
- half-life [5]: 0.5 h
- half-life [6]: 1.3 h
- pIC50 [2]: 7.74
- CL (Canis familiaris): 14 mL/min/kg
- Activity [3]: 176 nM

Compound: NS(=O)(=O)c1ccc(NC(=O)CSC(=O)N2CCCc3cc(Cl)ccc32)c(Cl)c1
- ID95 [1]: 1250 nM
- ID95 [3]: 141 nM

Compound: CS(=O)(=O)c1ccc(NC(=O)CSC(=O)N2CCCc3cc(Cl)cc(Cl)c32)c(Cl)c1
- pIC50 [7]: 7.30
- pIC50 [8]: < 6.60
- fold change (FC) [9]: 34.8
- fold change (FC) [10]: 11
- pIC50 [11]: 8.12
- fold change (FC) [12]: >56
- fold change (FC) [13]: >56
- fold change (FC) [14]: 33.2
- fold change (FC) [15]: 2.1
- CL (Rattus norvegicus): 84 mL/min/kg
- fold change (FC) [16]: 1.7
- fold change (FC) [17]: 0.4
- pIC50 [18]: 6.80
- pIC50 [19]: < 6.60
- half-life [5]: 1.7 h
- pIC50 [20]: 7.24
- pIC50 [21]: < 6.60
- fold change (FC) [22]: >56
- fold change (FC) [23]: >56
- pIC50 [24]: 7.06
- pIC50 [25]: 8.35
- pIC50 [26]: 8.70
- Activity [27]: 5.6 nM
- fold change (FC) [28]: 19
- pIC50 [29]: < 6.60
- fold change (FC) [30]: 21.3
- fold change (FC) [31]: >56
- pIC50 [2]: 8.52
- fold change (FC) [32]: >56
- pIC50 [33]: < 6.60
- pIC50 [34]: < 6.60
- pIC50 [35]: < 6.60
- fold change (FC) [36]: >56
- Activity [37]: 5.7 nM
- pIC50 [38]: 8.03

Compound: NCCCNC(=O)c1ccc(NC(=O)CSC(=O)N2CCCc3cc(Cl)cc(Cl)c32)c(Cl)c1
- Activity [27]: 97 nM
- Activity [37]: 34 nM

Compound: NS(=O)(=O)c1ccc(NC(=O)C2CC2C(=O)N2CCCc3cc(Cl)cc(Cl)c32)c(Cl)c1 (single isomer, unassigned; 17)
- Activity [1]: 922 nM
- pIC50 [2]: 6.37
- Activity [3]: 922 nM

Compound: O=C(CSC(=O)N1CCCc2cc(Cl)cc(Cl)c21)Nc1ccc(C(=O)NCc2ccccc2)cc1Cl
- Activity [27]: 63 nM
- Activity [37]: 307 nM

Compound: NS(=O)(=O)c1ccc(NC(=O)COC(=O)N2CCCc3cc(Cl)cc(Cl)c32)c(Cl)c1
- Activity [1]: 2500 nM
- pIC50 [2]: 7.68
- Activity [3]: 187 nM
